How the values were obtained:
[1] = Bioavailability in rat as ratio of unchanged drug excreted in the urine after p.o dosing to that following i.v. administration; type: ADME, organism-based; conditions: po
Procedure, shortened: (§1)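 Sprague-Dawley male rats given clodronate esters at 100 μmol/kg orally and intravenously, three animals per dose level and route. Unchanged drug was measured by capillary GC with nitrogen-phosphorus detection. F = (cumulative oral urinary amount × iv dose)/(cumulative iv urinary amount × oral dose).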

Rattus norvegicus [2] = species on record: Rattus norvegicus; test: Bioavailability of compound was determined from urinary excretion data in rat, expressed as log; type: ADME, organism-based, Urine; conditions: in vivo; procedure, shortened: as §1
Rattus norvegicus [3] = test: In vivo inhibition of bone resorption tested in rat resorption assay measured at dose of 150 umol/kg after iv administration
Mus musculus [4] = species on record: Mus musculus; test: In vitro inhibition of bone resorption tested in mouse calvarial resorption assay by measuring release of 45Ca from labelled bones; type: functional; set-up: concentration or dose not given beside the values
Procedure, shortened: (§2)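 Mouse calvarial pieces prelabelled with 45Ca, cultured 72 h with PTH (10 nmol/l) plus ester at 100 μmol/l. Calcium release was measured and expressed as percent of control, the control being PTH-stimulated bones without bisphosphonate.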

Mus musculus [5] = species on record: Mus musculus; test: In vitro inhibition of bone resorption tested in mouse calvarial resorption assay by measuring release of 45Ca from labelled bones; expressed as logit inhibition resorption; type: functional; procedure, shortened: as §2
Rattus norvegicus [6] = test: In vivo inhibition of bone resorption tested in rat resorption assay measured at dose of 150 umol/kg after iv administration, expressed as log
[7] = Partition coefficient (logP); type: physicochemical; conditions: octanol/water
Procedure, shortened: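 Shake-flask partition: 200 mg ester dissolved in 4 mL pH 7.4 phosphate buffer or 1-octanol (each saturated with the other), the opposite phase (4 mL) added, shaken 1 h, left overnight, then centrifuged. Both phases were assayed by capillary GC with nitrogen-phosphorus detection.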

Mus musculus [8] = species on record: Mus musculus; test: In vitro inhibition of bone resorption tested in mouse calvarial resorption assay by measuring release of 45Ca from labelled bones; expressed as logit inhibition response; type: functional; procedure, shortened: as §2

SMILES | bioavailability [1] [%] | Logit bioavailability (Rattus norvegicus [2]) | Delta Ca (Rattus norvegicus [3]) [mM] | Inhibition (Mus musculus [4]) [%] | Logit_p(conc) (Mus musculus [5]) | Log 1/delta/Ca (Rattus norvegicus [6]) | logP ([7]; read-out: logP) | Inhibition (Mus musculus [5]) [%] | Logit_p(conc) (Mus musculus [8]) | logP [7]
CC(C)OP(=O)(OC(C)C)C(Cl)(Cl)P(=O)(O)O | 13.6 | 3.19 | 1.25 | 0.8 | 1.3 | 2.9 | -3.56 |  |  | 
CCCCCCOP(=O)(O)C(Cl)(Cl)P(=O)(OCCCCCC)OCCCCCC |  |  |  | 58 | 4.31 |  | 4.89 |  |  | 
CC(C)OP(=O)(O)C(Cl)(Cl)P(=O)(OC(C)C)OC(C)C | 1.9 | 2.28 | 1.51 | 7.4 | 2.9 | 2.82 | -0.95 |  |  | 
CCCCCCOP(=O)(O)C(Cl)(Cl)P(=O)(O)OCCCCCC | 31 | 3.65 | 1.43 | 20.5 | 3.41 | 2.84 | -0.64 |  |  | 
CC(C)OP(=O)(O)C(Cl)(Cl)P(=O)(O)O | 3.6 | 2.57 | 1.27 | 11.8 | 3.12 | 2.9 | -3.24 |  |  | 
CC(C)OP(=O)(O)C(Cl)(Cl)P(=O)(O)OC(C)C | 1.9 | 2.3 | 1.09 | 8 | 2.93 | 2.96 | -2.96 |  |  | 
CCOP(=O)(O)C(Cl)(Cl)P(=O)(O)OCC | 34 | 3.71 | 1.05 | 12.3 | 3.15 | 2.98 | -3.96 |  |  | 
CCOP(=O)(O)C(Cl)(Cl)P(=O)(OCC)OCC | 7 | 2.88 | 0.7 | 14.7 | 3.23 | 3.15 | -2.37 |  |  | 
CCCCCCOP(=O)(OCCCCCC)C(Cl)(Cl)P(=O)(O)O | 7.6 | 2.91 | 0.93 | 15.1 | 3.25 | 3.03 | -0.15 |  |  | 
CCCCCCOP(=O)(O)C(Cl)(Cl)P(=O)(O)O | 17.9 | 3.4 |  | 21.1 | 3.42 |  | -2.75 |  |  | 
CCOP(=O)(OCC)C(Cl)(Cl)P(=O)(OCC)OCC | 5 | 2.72 | 1.52 | 18.8 | 3.36 | 2.81 | 1.31 |  |  | 
CCOP(=O)(O)C(Cl)(Cl)P(=O)(O)O | 37.9 | 3.79 | 0.77 |  |  | 3.11 |  | 15.4 | 3.26 | -5.44
CC(C)OP(=O)(OC(C)C)C(Cl)(Cl)P(=O)(OC(C)C)OC(C)C | 32.1 | 3.67 | 1.54 | 17.5 | 3.32 | 2.81 | 2.89 |  |  | 
